Screens (PubChem BioAssay)
Most compounds without a hit are left out; they make up all but 4.7% or so of the library.
ADAM10 inh: inhibits human ADAM10; AID 720582; 370,000 tested, 0.62% active; inhibition, % at 7 µM; recombinant ADAM10, EDANS/DABCYL FRET peptide cleavage, 3 h;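 active means inhibition above a per-campaign cutoff equal to the mean of compounds falling between control-based bounds plus 3 SD, cut at about 20% in these data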;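 further: 0% = DMSO wells while the 100% control is not disclosed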
GRIN3A LBD mod: modulates the human NR3A ligand-binding domain. 340,000 tested, 2.5% active. Tm shift relative to glycine control, % at 25 µM. NR3A LBD differential scanning fluorimetry, Tm shift; 0% = protein alone, 100% = glycine-bound protein;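 active means melting temperature shift of at least 10% of the positive control shift, at one fixed dose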
MT1-MMP act inh: blocks activation of human MT1-MMP. P50281. HT1080 RFP-PRO-GFP cells, GFP/RFP ratio fluorescence, overnight; percent of plate control window, DMSO zero. GFP/RFP ratio change, % at 20 µM. 360,000 tested, 0.061% active. AID 651647;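 active means GFP/RFP ratio change of at least 30% with cell ATP level not reduced by more than half and red fluorescence within 50% of control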
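system = RFP-PRO-GFP reporter HT1080 cells | dosing = 20 µM single dose, 1% DMSO | timing = overnight cell settling, then overnight compound exposure, 37 °C, 5% CO2 | read-out basis = GFP/RFP fluorescence ratio | controls = DMSO and RFP-L50D-GFP cell wells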
SKN-1 inh: C. elegans SKN-1 inhibition | C. elegans VP596 Pgst-4::GFP/RFP ratio, acrylamide-induced, 24 h | inhibition, % at 21.8 µM | 360,000 tested, 0.49% active | AID 624304;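 active means interference check ratio from 0.5 to 1.5 plus GFP to RFP signal ratio inhibition reaching or exceeding a fixed threshold, cut at about 30% in these data, passing the limit was not always enough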
MPTP inh: blocks calcium-induced mitochondrial swelling; isolated mouse mitochondria, Ca2+ swelling absorbance, 30 min; 360,000 tested, 1.4% active; inhibition, % at 10 µM;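 active means inhibition of 50% or more, scaled per plate between neutral and stimulator controls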;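 further: 0% = DMSO wells given calcium and 100% = 1 mM EGTA wells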
ADAM17 inh: inhibitors of human ADAM17. 370,000 tested, 0.83% active. recombinant ADAM17, EDANS/DABCYL FRET peptide cleavage. AID 720648. P78536. inhibition, % at 6.95 µM;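 active means inhibition above the mean of compounds lying between control limits plus 3 SD, set per campaign, cut at about 8.5% in these data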;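 further: 0% = DMSO-only wells as the low control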
Target sequence (P78536 215-824 limits assumed): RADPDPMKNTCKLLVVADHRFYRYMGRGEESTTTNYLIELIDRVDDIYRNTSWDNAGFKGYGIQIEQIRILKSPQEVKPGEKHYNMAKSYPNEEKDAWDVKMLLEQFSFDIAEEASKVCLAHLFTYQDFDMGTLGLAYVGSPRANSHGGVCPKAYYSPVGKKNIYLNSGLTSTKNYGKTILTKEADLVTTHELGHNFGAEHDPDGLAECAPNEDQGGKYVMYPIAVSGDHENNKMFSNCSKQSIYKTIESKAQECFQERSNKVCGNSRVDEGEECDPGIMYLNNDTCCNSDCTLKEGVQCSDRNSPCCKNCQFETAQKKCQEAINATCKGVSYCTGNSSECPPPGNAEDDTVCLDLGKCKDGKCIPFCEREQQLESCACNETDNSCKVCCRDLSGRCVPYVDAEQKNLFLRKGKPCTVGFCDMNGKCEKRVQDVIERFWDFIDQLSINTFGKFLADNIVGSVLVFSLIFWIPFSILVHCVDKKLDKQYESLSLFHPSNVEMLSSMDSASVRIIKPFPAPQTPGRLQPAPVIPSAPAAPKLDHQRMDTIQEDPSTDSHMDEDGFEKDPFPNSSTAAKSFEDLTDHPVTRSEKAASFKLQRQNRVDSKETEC
MPTP counter: Rhodamine 123 counter-screen of mitochondrial pore hits | shares compounds with MPTP inh | isolated mitochondria, membrane potential, Rhodamine 123 fluorescence | inhibition, % at 10 µM | 5,000 tested, 78% active | AID 624504; in the data active means inhibition above about 22%;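 further: 0% = DMSO vehicle and 100% = positive control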
MPTP abs DR: dose response confirmation of mitochondrial permeability transition pore inhibitors; shares compounds with MPTP inh; IC50, µM; 780 tested, 58% active; isolated mitochondria swelling, absorbance; in the data active means IC50 below about 20 µM
MPTP cs DR: counter-screen for mitochondrial permeability transition pore inhibitors, dose response. IC50, µM. shares compounds with MPTP inh. AID 651564. isolated mitochondria counterscreen, fluorescence read-out. 780 tested, 49% active; in the data active means IC50 below about 80 µM
Active calls of the source: *; i = inactive; x = no result shown.

SMILES | ADAM10 inh | GRIN3A LBD mod | MT1-MMP act inh | SKN-1 inh | MPTP inh | ADAM17 inh | MPTP counter | others
O=C1CC(N2CCOCC2)C(=O)N1c1ccc2c(c1)OCO2 (configuration not stated) | -3 | 4 | -7 | 0 | -6 | -3 | x
O=S(=O)(Nc1nc2ccccc2nc1Nc1ccc(N2CCOCC2)cc1)c1cc(Cl)ccc1Cl | -2 | 20* | -32 | 11 | 86* | -2 | 77*
O=[N+]([O-])c1c(O)c(Cl)cc(Cl)c1Cl (tested in a mixture with another compound) | 5 | -4 | 3 | 15 | 78* | 1 | 86*
O=[N+]([O-])c1cc(Br)c(O)c(/C=N/Nc2nnnn2-c2cccc3ccccc23)c1 | 11 | 4 | 0 | 1 | 56* | 1 | 34*
CN1C(=O)/C(=C/c2cc(N=Nc3ccccc3)ccc2O)SC1=S | 6 | 372* | 151 | -8 | 95* | 1 | 61*
CCc1ccc(/C=C\C(=O)N2CCc3ccccc3C2)cc1 | 6 | -2 | 6 | 3 | 61* | 0 | 36*
COc1ccc(CCn2c(=O)[nH]c3cc(C(=O)NCCN4CCOCC4)ccc3c2=O)cc1OC | -16 | -1 | 18 | 10 | -1 | -6 | x
CCOC(=O)C1(CCCc2ccccc2)CCN(Cc2nccn2CC)CC1 | -3 | 0 | -6 | -6 | 56* | -1 | 40*
CN(NC(=O)Nc1ccc(Cl)cc1)c1ncc(C(F)(F)F)cc1Cl | 3 | -1 | 4 | 1 | 88* | -2 | 91*
COc1ccc(CCNC(=O)COc2ccc(C)nc2[N+](=O)[O-])cc1 | -1 | -1 | 0 | -6 | -2 | 1 | x
COC(=O)c1c(NC(=O)c2ccccc2)sc2c1CC(C)(C)NC2(C)C | -9 | -2 | 4 | -9 | 73* | -2 | -5 | MPTP abs DR=18*;MPTP cs DR=>80
O=C(/C=C/c1ccccc1Cl)NCc1ccccc1 | 7 | -2 | 5 | -21 | 0 | -1 | x
O=C(Nc1ccccc1)Nc1ccc(F)c([N+](=O)[O-])c1 | 13 | 26* | 1 | 2 | 94* | 2 | 99*
S=C(Nc1ccc(Cl)cc1)Nc1ccc2c(c1)OCCO2 | -4 | 2 | 3 | 5 | 50* | -3 | 99*
O=C(c1ccc(S(=O)(=O)c2ccccc2Cl)c([N+](=O)[O-])c1)N1CCCCCC1 | -10 | 12* | 0 | 2 | 79* | -3 | 49*
Cc1ccc(C(=O)NC2CCCc3c2cnn3-c2ccc(F)cc2F)cn1 (configuration not stated) | 3 | x | 4 | -6 | 52* | 0 | 91*
CC(C)(C)OC(=O)N1CCC2(CC1)Oc1ccc(F)cc1C(=O)C21CC(c2ccccc2)=NO1 (configuration not stated) | 4 | 2 | -17 | -9 | 3 | 6 | x
CC(=O)N1CCN(C(=S)c2ccc(Cl)cc2)CC1 | 6 | 0 | 0 | 3 | -1 | 3 | x
Cn1nc(C(F)(F)F)c(-c2cccc(C(F)(F)F)c2)c1NC(=O)Nc1ccc(F)cc1 | 9 | 3 | 5 | 2 | 79* | 7 | 82*
COc1ccc2nc(N3CCCCC3)c(/C=C3\SC(=S)NC3=O)cc2c1 | -6 | -2 | -18 | 59 | 76* | -5 | 44*
CCC(C)Sc1cc(C(F)(F)F)c(C(=O)Nc2ccc(Cl)cc2)cn1 (configuration not stated) | 5 | -10 | 1 | 10 | 75* | -1 | 87*
COc1ccc(Cl)cc1C(=O)Nc1ccc(CN2CCCCC2)cc1 | 2 | -2 | 1 | -7 | 57* | -2 | -4 | MPTP abs DR=7.1*;MPTP cs DR=>80
O=[N+]([O-])c1ccc(C[n+]2cccc3c4ccccc4ccc32)cc1 | -337 | -1 | -130 | 4 | -1 | -112 | x
O=c1cc(NS(=O)(=O)c2ccccc2)nc(SCc2c(Cl)cccc2Cl)[nH]1 | 9 | -11 | 0 | 10 | 1 | 5 | x
CN1/C(=C\C(=O)COC(=O)CN2C(=O)C3CC=CCC3C2=O)C(C)(C)c2ccccc21 (configuration not stated) | -250 | 0 | 6 | 16 | 2 | -58 | x
